According to ChEMBL document CHEMBL2069269, “Anti-inflammatory Effect of a Cell-Penetrating Peptide Targeting the Nrf2/Keap1 Interaction” (2012):
The source made the active and inactive calls. The calls are words filed in the database; no cut-off is given here. Where a SMILES comes first, the peptide text is derived from it.

Legend:
[1] = molecular target: Kelch-like ECH-associated protein 1 (Homo sapiens) (UniProt Q14145); test: Inhibition of Keap1 interaction with Nrf2 in human THP1 cells assessed as increase in HO-1 mRNA expression at 100 uM from 3 to 6 hrs by qRT-PCR analysis; assay type: cell-based; conditions: THP-1
Chain of Kelch-like ECH-associated protein 1 (Homo sapiens) (Q14145 whole entry): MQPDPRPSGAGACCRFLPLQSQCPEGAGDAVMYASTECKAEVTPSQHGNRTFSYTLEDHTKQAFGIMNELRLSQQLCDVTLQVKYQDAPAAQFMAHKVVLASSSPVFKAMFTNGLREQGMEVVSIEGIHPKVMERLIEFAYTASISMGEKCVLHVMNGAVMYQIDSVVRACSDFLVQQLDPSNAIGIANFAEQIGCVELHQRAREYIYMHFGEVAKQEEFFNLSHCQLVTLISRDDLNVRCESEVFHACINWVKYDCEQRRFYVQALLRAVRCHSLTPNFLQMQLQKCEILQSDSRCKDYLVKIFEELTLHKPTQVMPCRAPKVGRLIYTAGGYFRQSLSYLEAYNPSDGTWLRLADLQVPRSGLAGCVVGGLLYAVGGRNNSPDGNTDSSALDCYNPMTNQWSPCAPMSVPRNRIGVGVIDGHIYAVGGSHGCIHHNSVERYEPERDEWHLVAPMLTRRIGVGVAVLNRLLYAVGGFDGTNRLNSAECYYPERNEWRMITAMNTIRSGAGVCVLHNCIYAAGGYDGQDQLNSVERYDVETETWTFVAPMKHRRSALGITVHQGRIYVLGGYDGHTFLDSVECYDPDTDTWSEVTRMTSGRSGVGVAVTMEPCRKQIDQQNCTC
Procedure, shortened: (§1)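 Human THP-1 monocytes were incubated with peptide over a time course. HO-1 mRNA was measured by qRT-PCR and normalised to GAPDH mRNA. Data are means ± SEM, n = 3. A dose series of 7.5, 18.75, 37.5 and 75 μM was also tested by the same read-out.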

[2] = molecular target: Kelch-like ECH-associated protein 1 (Homo sapiens) (UniProt Q14145); test: Inhibition of Keap1 interaction with Nrf2 in human THP1 cells assessed as increase in HO-1 mRNA expression at 100 uM from 2 to 8 hrs by qRT-PCR analysis; assay type: cell-based; conditions: THP-1; procedure, shortened: as §1
[3] = molecular target: Kelch-like ECH-associated protein 1 (Homo sapiens) (UniProt Q14145); test: Inhibition of Keap1 interaction with Nrf2 in human THP1 cells assessed as increase in Nrf2 protein expression at 100 uM after 3 hrs by Western blot analysis; assay type: cell-based; conditions: THP-1
Procedure, shortened: (§2)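 THP-1 cells were incubated with peptide over a time course, alongside a peptide scrambled in the Keap1-binding 14mer region. Nrf2 protein was detected in cell lysates by Western blot.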

[4] = molecular target: Kelch-like ECH-associated protein 1 (Homo sapiens) (UniProt Q14145); test: Inhibition of Keap1 interaction with Nrf2 in human THP1 cells assessed as increase in HO-1 protein expression at 37.5 uM by Western blot analysis; assay type: cell-based; conditions: THP-1
[5] = molecular target: Kelch-like ECH-associated protein 1 (Homo sapiens) (UniProt Q14145); test: Inhibition of Keap1 interaction with Nrf2 in human THP1 cells assessed as increase in HO-1 protein expression at 100 uM at 12 hrs by Western blot analysis; assay type: cell-based; conditions: THP-1
Procedure, shortened: (§3)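 THP-1 monocytes were treated with peptide or the scrambled-sequence control peptide over a time course. HO-1 protein was assessed by Western blot. The blot shown is representative of n = 3 experiments.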

[6] = molecular target: Kelch-like ECH-associated protein 1 (Homo sapiens) (UniProt Q14145); test: Inhibition of Keap1 interaction with Nrf2 in human THP1 cells assessed as increase in HO-1 protein expression by Western blot analysis; assay type: cell-based; conditions: THP-1; procedure, shortened: as §3
[7] = system: THP-1; test: Upregulation of Nrf2 mRNA expression in human THP1 cells at 100 uM by qRT-PCR analysis; assay type: functional, cell-based
[8] = system: THP-1; test: Antiinflammatory activity in human THP1 cells assessed as inhibition of LPS-induced TNFalpha mRNA expression at 100 uM incubated for 4 hrs prior to LPS-stimulation measured after 3 hrs by qRT-PCR analysis
[9] = molecular target: Kelch-like ECH-associated protein 1 (Homo sapiens) (UniProt Q14145); test: Inhibition of Keap1 interaction with Nrf2 in human THP1 cells assessed as increase in HO-1 mRNA expression at 75 uM at 6 hrs by qRT-PCR analysis relative to control; assay type: cell-based; conditions: THP-1; procedure, shortened: as §1
[10] = molecular target: Kelch-like ECH-associated protein 1 (Homo sapiens) (UniProt Q14145); test: Inhibition of Keap1 interaction with Nrf2 in human THP1 cells assessed as increase in HO-1 protein expression at 100 uM at 9 to 16 hrs by Western blot analysis; assay type: cell-based; conditions: THP-1; procedure, shortened: as §3
[11] = molecular target: Kelch-like ECH-associated protein 1 (Homo sapiens) (UniProt Q14145); test: Inhibition of Keap1 interaction with Nrf2 in human THP1 cells assessed as increase in Nrf2 protein expression at 100 uM from 1 to 6 hrs by Western blot analysis; assay type: cell-based; conditions: THP-1; procedure, shortened: as §2

## CC(C)C[C@H](NC(=O)[C@H](CCCNC(=N)N)NC(=O)[C@H](CCCNC(=N)N)NC(=O)[C@H](CCCNC(=N)N)NC(=O)[C@H](CCC(N)=O)NC(=O)[C@H](CCCNC(=N)N)NC(=O)[C@H](CCCNC(=N)N)NC(=O)[C@H](CCCCN)NC(=O)[C@H](CCCCN)NC(=O)[C@H](CCCNC(=N)N)NC(=O)CNC(=O)[C@@H](N)Cc1ccc(O)cc1)C(=O)N[C@@H](CC(=O)O)C(=O)N[C@@H](CCC(=O)O)C(=O)N[C@@H](CCC(=O)O)C(=O)N[C@H](C(=O)NCC(=O)N[C@@H](CCC(=O)O)C(=O)N[C@@H](Cc1ccccc1)C(=O)N[C@@H](CC(C)C)C(=O)N1CCC[C@H]1C(=O)O)[C@@H](C)O
[1]
  inhibition: Active

## CC[C@H](C)[C@H](NC(=O)[C@@H]1CCCN1C(=O)[C@H](CC(C)C)NC(=O)[C@H](Cc1ccccc1)NC(=O)[C@H](CCC(=O)O)NC(=O)CNC(=O)[C@@H](NC(=O)[C@H](CCC(=O)O)NC(=O)[C@H](CCC(=O)O)NC(=O)[C@H](CC(=O)O)NC(=O)[C@H](CC(C)C)NC(=O)[C@H](CCC(N)=O)NC(=O)[C@@H](N)CC(C)C)[C@@H](C)O)C(=O)N[C@@H](CCC(N)=O)C(=O)O
[2]
  inhibition: inactive

## CC(C)C[C@H](NC(=O)[C@H](Cc1ccccc1)NC(=O)[C@H](CCC(=O)O)NC(=O)CNC(=O)[C@@H](NC(=O)[C@H](CCC(=O)O)NC(=O)[C@H](CCC(=O)O)NC(=O)[C@H](CC(=O)O)NC(=O)[C@H](CC(C)C)NC(=O)[C@H](CCC(N)=O)NC(=O)[C@H](CC(C)C)NC(=O)[C@H](CCC(N)=O)NC(=O)[C@H](C)NC(=O)[C@H](Cc1ccccc1)NC(=O)[C@H](Cc1ccccc1)NC(=O)[C@H](C)NC(=O)[C@H](CCCNC(=N)N)NC(=O)[C@H](CCCNC(=N)N)NC(=O)[C@H](CCCNC(=N)N)NC(=O)[C@H](CCC(N)=O)NC(=O)[C@H](CCCNC(=N)N)NC(=O)[C@H](CCCNC(=N)N)NC(=O)[C@H](CCCCN)NC(=O)[C@H](CCCCN)NC(=O)[C@H](CCCNC(=N)N)NC(=O)CNC(=O)[C@@H](N)Cc1ccc(O)cc1)[C@@H](C)O)C(=O)O (H-YGRKKRRQRRRAFFAQLQLDEETGEFL-OH)
[1]
  inhibition: inactive

## CC[C@H](C)[C@H](NC(=O)[C@@H]1CCCN1C(=O)[C@H](CC(C)C)NC(=O)[C@H](Cc1ccccc1)NC(=O)[C@H](CCC(=O)O)NC(=O)CNC(=O)[C@@H](NC(=O)[C@H](CCC(=O)O)NC(=O)[C@H](CCC(=O)O)NC(=O)[C@H](CC(=O)O)NC(=O)[C@H](CC(C)C)NC(=O)[C@H](CCC(N)=O)NC(=O)[C@H](CC(C)C)NC(=O)[C@H](CCCNC(=N)N)NC(=O)[C@H](CCCNC(=N)N)NC(=O)[C@H](CCCNC(=N)N)NC(=O)[C@H](CCC(N)=O)NC(=O)[C@H](CCCNC(=N)N)NC(=O)[C@H](CCCNC(=N)N)NC(=O)[C@H](CCCCN)NC(=O)[C@H](CCCCN)NC(=O)[C@H](CCCNC(=N)N)NC(=O)CNC(=O)[C@@H](N)Cc1ccc(O)cc1)[C@@H](C)O)C(=O)N[C@@H](CCC(N)=O)C(=O)O
[3]
  inhibition: Active
[4]
  inhibition: Active
[5]
  inhibition: Active
[6]
  inhibition: Dose-dependent effect
[1]
  inhibition: inactive
[7]
  Activity: inactive
[8]
  inhibition at 100 µM: 61%
[9]
  fold change (FC): 24

## CC[C@H](C)[C@H](NC(=O)[C@H](CC(=O)O)NC(=O)[C@@H](NC(=O)CNC(=O)[C@H](Cc1ccccc1)NC(=O)[C@H](CCC(=O)O)NC(=O)[C@H](CCCNC(=N)N)NC(=O)[C@H](CCCNC(=N)N)NC(=O)[C@H](CCCNC(=N)N)NC(=O)[C@H](CCC(N)=O)NC(=O)[C@H](CCCNC(=N)N)NC(=O)[C@H](CCCNC(=N)N)NC(=O)[C@H](CCCCN)NC(=O)[C@H](CCCCN)NC(=O)[C@H](CCCNC(=N)N)NC(=O)CNC(=O)[C@@H](N)Cc1ccc(O)cc1)[C@@H](C)O)C(=O)N[C@@H](CCC(N)=O)C(=O)N[C@@H](CC(C)C)C(=O)N[C@H](C(=O)N[C@@H](CCC(=O)O)C(=O)N1CCC[C@H]1C(=O)N[C@@H](CCC(N)=O)C(=O)N[C@@H](CC(C)C)C(=O)N[C@@H](CCC(=O)O)C(=O)O)[C@@H](C)CC (H-YGRKKRRQRRREFGTDIQLIEPQLE-OH)
[10]
  inhibition: inactive
[2]
  inhibition: inactive
[11]
  inhibition: inactive
